FN deposit inh: inhibitors of fibronectin matrix deposition, primary screen, AH1F cells, Alexa488-fibronectin fluorescence, plate reader | AH1F fibroblasts, overnight | inhibition, % at 12.6 µM | 0.086% of 350,000 active | AID 743247, 2014;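 active = mean inhibition across replicates of 30% or more, regardless of how many single replicates reach that level; inconclusive = mean under 30% yet at least half of replicates reach 30%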;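 also: positive control wells lacked labelled fibronectin entirely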
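Measured by – fluorescence 485/525 nm · System – AH1F fibroblast monolayer, labelled fibronectin deposition · Amount – 10000 cells per well · Buffer or medium – serum-reduced DMEM (2% serum) · Doses – single dose, pinned · Also added – fluorescent fibronectin at 24 nM final · Schedule – 1 h cell attachment, overnight exposure to compound and label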
PglD inh: C. jejuni PglD acetyltransferase inhibitors, primary screen, biochemical, DTNB colorimetric, single point. UDP-N-acetylbacillosamine N-acetyltransferase PglD (Campylobacter jejuni). purified PglD enzyme, DTNB colorimetric CoA detection. inhibition, % at 12.5 µM. 0.098% of 360,000 active; in the data active = inhibition above about 16%, passing the limit was not always enough; inconclusive = no clear call, values can overlap the other calls
CSC inhib: cancer stem cell viability inhibitors, primary screen, luminescence; cancer stem cell-like cells viability; inhibition, % at 7.5 µM; 1.1% of 300,000 active; in the data active = inhibition above about 75%; inconclusive = no clear call, values can overlap the other calls; tested in HMLE shEcad cells
SKKanGAS inh: S. pyogenes SKKanGAS growth inhibitors in kanamycin, primary screen, streptokinase expression inhibitor project, SKKanGAS strain, BacTiter-Glo luminescence. inhibition, % at 7.5 µM. 1.3% of 300,000 active. 6 h;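 active = mean replicate score, as percent of positive control median, at least 50; inconclusive = mean below 50 but one replicate at or above 50; inactive = mean and every replicate below 50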;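 also: strain carries kanamycin resistance gene driven by streptokinase promoter and grows in 40 µg/ml kanamycin; loss of luminescence reflects streptokinase promoter inhibition or plain growth inhibition; 0% = median of DMSO wells and 100% = positive control at its reference dose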
PfHsp90 set2: growth inhibition of PfHsp90-expressing yeast, primary screen, antimalarial PfHsp90 inhibitor project, S. cerevisiae, BacTiter-Glo luminescence, single point, set 2; BacTiter-Glo ATP, 48 h; yeast lacking PDR1 and PDR3 efflux regulators; 0.32% of 310,000 active; inhibition, % at 9.4 µM;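 active = every replicate shows inhibition above about 80%, whatever the replicate mean, limit read from the data; inconclusive = mean inhibition reaches the set limit but some replicate falls short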;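 also: 0% = DMSO neutral controls and 100% = 20 µM radicicol positive controls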
Rtt109 HAT inh: inhibitors of C. albicans Rtt109/Vps75 HAT, primary screen, biochemical, ThioGlo CoA-SH fluorescence, plate reader | purified Rtt109/Vps75, 4 h | inhibition, % at 34.9 µM | 0.16% of 330,000 active | AID 540336, 2011;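 active = inhibition of at least 50% in every replicate; inconclusive = best replicate reaches 50% inhibition but some replicates fall short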
Target sequence (Q5AAJ8 whole entry, looked up): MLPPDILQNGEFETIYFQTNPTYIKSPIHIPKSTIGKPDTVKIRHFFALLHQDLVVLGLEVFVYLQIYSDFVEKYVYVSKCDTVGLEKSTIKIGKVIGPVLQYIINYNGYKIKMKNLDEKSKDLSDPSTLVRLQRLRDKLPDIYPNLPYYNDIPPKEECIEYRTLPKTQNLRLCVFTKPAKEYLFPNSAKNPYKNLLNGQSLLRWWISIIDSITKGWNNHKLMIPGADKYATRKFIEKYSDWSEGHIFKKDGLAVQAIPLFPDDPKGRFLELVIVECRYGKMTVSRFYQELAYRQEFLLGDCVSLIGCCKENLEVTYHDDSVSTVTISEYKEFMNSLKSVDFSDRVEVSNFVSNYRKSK
Starred values were filed as active, the others as inactive; ? = inconclusive; . = not tested or not shown. The list is not random: actives were taken first. Their share in the collection is about 1.7%.

SMILES | FN deposit inh | PglD inh | CSC inhib | SKKanGAS inh | PfHsp90 set2 | Rtt109 HAT inh
CCOc1ccc(N(CC(=O)NCc2ccc(C)cc2)S(=O)(=O)c2c(C)[nH]c(=O)[nH]c2=O)cc1 | . | -0.7 | 9.7 | 58.8* | -11.7 | 3.9
CCCC1COC(Cn2cncn2)(c2ccc(C)cc2)O1 (centres undefined) | . | -3.7 | 2.6 | -1.9 | 98.6* | .
CCOC(=O)c1cc(-c2ccc(/C=N\n3cnnc3)o2)ccc1Cl | . | 25.2* | -7.3 | -5.3 | -10.0 | 10.0
C[C@H](CO)N1C[C@H](C)[C@H](CN(C)C(=O)c2ccccc2)Oc2cc(C#CC3(O)CCCC3)ccc2S1(=O)=O | -13.9 | -3.6 | . | . | . | .
CC(C)NC(=O)N(C)C[C@H]1OCCCC[C@H](C)Oc2ccc(NS(=O)(=O)c3ccc(F)cc3)cc2C(=O)N([C@@H](C)CO)C[C@@H]1C | 3.5 | -1.1 | . | . | . | .
COCC(C)NC(=O)NC1(C(F)(F)F)Oc2ccc(Cl)cc2O1 (centres undefined) | . | -2.1 | 79.7* | 0.9 | . | -1.2
CCCNC(=O)N1C[C@@H](C)[C@H](OC)CN(C)C(=O)c2cc(NC(=O)CC)ccc2OC[C@@H]1C | -1.6 | -1.4 | . | . | . | .
COc1ccc(-c2nnc(NC(=O)c3ccc(S(=O)(=O)N4COCC4(C)C)cc3)o2)cc1 | . | -2.9 | 28.6 | 88.9* | -14.8 | -1.3
O=C(NCc1ccc2c(c1)OCO2)c1nc(S(=O)(=O)Cc2ccccc2F)ncc1Cl | 32.9* | 0.3 | ? | -17.6 | -7.6 | 29.7
Cc1ccc(C)c(N2CCN(C(=O)c3ccc4c(c3)c(C)c(C)n4C)CC2)c1 | -11.4 | -3.2 | 82.1* | 24.1 | 14.0 | -3.0
Cc1ccc(O)c(-c2cc(-c3cccc(Br)c3)n[nH]2)c1 | 36.8* | -6.4 | 12.0 | 100.3* | 105.0* | .
C=CC1=C(C(=O)O)N2C(=O)C(NC(=O)Cc3ccccc3)C2SC1 (centres undefined) | 4.7 | -1.2 | -10.4 | 94.8* | 2.2 | 14.1
Cc1cccc(C)c1OCC(=O)NNC(=S)NC(=O)C1CC1 | 1.0 | 3.3 | 11.7 | 94.7* | 104.4* | -3.4
COc1ccc(S(=O)(=O)N(C)C[C@H]2Oc3ncc(/C=C/c4ccccc4)cc3C(=O)N([C@H](C)CO)C[C@H]2C)cc1 | -20.3 | -16.8 | . | . | . | .
Cc1c(C(=O)Nc2ccc(-c3nnc4n3CCCCC4)cc2)oc2c1ccc1ccccc12 | 5.9 | -4.8 | 117.0* | 30.7 | -20.7 | -0.5
Cc1noc(C)c1NC(=O)Nc1cccc2c1O[C@H](CN(C)C(=O)Nc1ccc3c(c1)OCO3)[C@H](C)CN([C@H](C)CO)C2=O | -3.3 | 1.1 | . | . | . | .
CC(=O)Nc1ccc(NC(=O)CSc2nnc(NC(=O)c3ccc(Br)o3)s2)cc1 | 4.7 | 1.4 | 28.3 | 73.0* | -0.4 | 25.4
Cc1ccc(NC(=S)N/N=C/c2ccc([N+](=O)[O-])s2)cc1 | -5.9 | -10.2 | 0.8 | 43.0 | 100.3* | -3.6
C[C@@H]1CN([C@@H](C)CO)C(=O)c2cc(NC(=O)Nc3ccc(F)cc3)ccc2O[C@@H](C)CCCCO[C@H]1CN(C)C(=O)Cc1ccccc1 | . | 1.5 | . | . | . | .
COc1ccc(CN(C)C[C@H]2OCCCC[C@H](C)Oc3ccc(NC(=O)Nc4ccc(F)cc4)cc3C(=O)N([C@@H](C)CO)C[C@@H]2C)cc1 | . | 7.5 | . | . | . | .
S=C(NNc1ccnc2cc(Cl)ccc12)Nc1ccc(Cl)cc1Cl | -2.6 | . | 28.1 | 70.9* | -29.0 | 5.4
CC(=O)c1c(C)oc2c1C(=O)c1ccccc1C2=O | -2.9 | -1.0 | 82.6* | 9.6 | 18.5 | -8.6
CN1CCN(C2Cc3cc(F)ccc3Sc3ccc(Cl)cc32)CC1 (centres undefined) | -0.2 | -0.3 | -10.6 | 3.7 | 16.6 | 0.9
Cc1cc(C)nc(Sc2nc(Cl)nc(N(c3ccccc3)c3ccccc3)n2)n1 | -18.4 | 6.1 | 13.6 | -5.0 | 22.1 | 78.7*
Cc1noc(C)c1NC(=O)N(C)C[C@H]1OCCCC[C@@H](C)Oc2ccc(NS(=O)(=O)c3ccc(F)cc3)cc2C(=O)N([C@H](C)CO)C[C@@H]1C | 0.1 | -1.2 | . | . | . | .
SMILES | FN deposit inh | PglD inh | CSC inhib | SKKanGAS inh | PfHsp90 set2 | Rtt109 HAT inh
O=C(CN1CCOCC1)NCC[C@H]1CC[C@@H](NC(=O)Cc2ccccn2)[C@H](CO)O1 | -1.7 | 0.2 | . | . | . | .
C[C@@H]1CN([C@@H](C)CO)C(=O)c2cc(C#Cc3ccccc3)cnc2O[C@H]1CN(C)C(=O)CN(C)C | 9.4 | . | . | . | . | .
Cc1ccc(-n2cccn2)c([C@@H]2C[C@H]3CN(C)C(=O)[C@]34CCCN24)c1 | -1.9 | . | -10.2 | 1.0 | 11.9 | -8.5
O=C1C(Cl)=C(Nc2ccc3cn[nH]c3c2)C(=O)c2ccccc21 | 71.0* | 2.5 | 108.6* | 73.2* | -53.6 | -2.1
CCOc1ccc2c(ccc(/C=C/c3cc(C)c4cccnc4c3O)[n+]2C)c1 | . | . | . | . | 114.8* | 7.5
N#Cc1c(Nc2cccc(F)c2)sc2c(O)cc(=O)[nH]c12 | 2.3 | . | 0.9 | 112.5* | -25.7 | -10.2
C[C@@H]1CN([C@@H](C)CO)C(=O)c2cc(NC(=O)Nc3ccccc3)ccc2O[C@H]1CN(C)S(=O)(=O)c1ccc(F)cc1 | 11.6 | 3.6 | . | . | . | .
CCOC(=O)Cc1cc(=O)n2[nH]cc(-c3cccc(Br)c3)c2n1 | -15.8 | 5.0 | 27.0 | 71.2* | 6.1 | 1.1
O=C(Cc1ccccn1)N[C@@H]1CC[C@@H](CCNC(=O)c2cc(Cl)cc(Cl)c2)O[C@@H]1CO | -13.3 | 2.1 | . | . | . | .
CC(=O)[C@@]12O[C@]3(COC[C@H](c4ccccc4)N3C1=O)[C@@H]1C(=O)N(c3ccccc3)C(=O)[C@@H]12 | . | 1.2 | . | . | . | .
CCNc1nc(Nc2ccc(C)c(Cl)c2)c2cnn(C)c2n1 | 9.8 | -4.4 | 19.5 | -0.8 | -52.5 | 0.6
O=C1c2ccccc2NC(c2ccc(-c3ccc(C(F)(F)F)cc3)o2)N1O (centres undefined) | 0.3 | -3.1 | . | . | 101.3* | 4.9
COc1ccc(S(=O)(=O)N(C)C[C@H]2OCCCC[C@@H](C)Oc3ccc(NC(=O)Nc4cccc5ccccc45)cc3C(=O)N([C@@H](C)CO)C[C@H]2C)cc1 | . | 2.1 | . | . | . | .
C=CCn1c(NC(=O)c2ccccc2)nc2ccccc21 | -4.7 | 1.3 | 12.0 | 65.4* | 5.3 | 5.1
O=Cc1cc(N=Nc2ccccc2Cl)ccc1O | 1.3 | . | -4.1 | 77.9* | -26.1 | -2.0
COc1ccc2c3c([nH]c2c1)[C@@H](CO)N(C(=O)c1ccc(F)cc1)CC31CCN(Cc2cccnc2)CC1 | 6.8 | . | . | . | . | .
CC(N)=Nc1ccc([N+](=O)[O-])cc1 | -5.6 | 1.2 | -10.8 | 1.4 | -0.5 | -1.4
COc1ccc(NC(=O)c2ccccc2NC(=O)c2ccccc2)cc1 | -3.8 | -5.7 | -11.7 | -0.6 | 5.8 | 12.8

Screens: PubChem BioAssay, Broad Institute
